Data set [1] can be described thus: Area under the concentration time curve (AUC) taken for 0-24 hr was measured when administered through iv route in mice. The class given is ADME, organism-based. On the set-up: time < 24 hr, route intravenous. As to conditions: mouse, in vivo. Summed up:
(§1)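 Mice received a single 25 mg/kg dose, as HCl salt in 20% hydroxypropyl-β-cyclodextrin, either orally or iv by tail vein. Blood was taken by cardiac puncture after CO2 euthanasia at nine times from 2 min to 24 h, with two mice per time point. Serum was acetonitrile-precipitated and quantified by HPLC-APCI tandem MS. AUC was derived by the linear trapezoidal rule on mean concentrations. Bioavailability is the oral/iv AUC ratio, from different animals. Cmax is the highest mean oral concentration. Half-life was estimated graphically after iv dosing.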

Data set [2] is described as follows: Area under the concentration time curve (AUC) taken for 0-24 hr was measured when administered through oral route in mice. The data set is classed as ADME, organism-based. The arrangement: time < 24 hr, route oral. As to conditions: mouse, in vivo. Summed up:
as §1

Data set [3] can be described thus: maximum concentration was measured when administered through oral route in mice. To be noted: mouse, in vivo. The data set is classed as ADME, organism-based. The arrangement: route oral. Summed up:
as §1

A short description of data set [4]: Oral bioavailability in mouse. The data set is classed as ADME, organism-based. As to conditions: in vivo. Summed up: as §1
A short description of data set [5]: Biological half life was measured when given iv route in mice. The class given is ADME, organism-based. To be noted: mouse, in vivo. Summed up: as §1
Another data set deals with COS-1. In words: Inhibitory activity was measured against COS cell. The data set is classed as functional, cell-based, Cercopithecidae. To be noted: Chlorocebus aethiops. An outline of the steps:
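Inhibition of intracellular H-Ras processing, measured in transfected Cos cells.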

Data set [6] has as its system DLD-1. Nature of the data set: The inhibition of growth of solid tumor in DLD-1 model was measured at 10 mg/kg after po administration. 0.1<p<0.25. The data set is classed as functional. To be noted: Homo sapiens.
Data set [7] has as its system DLD-1. In words: The inhibition of growth of solid tumor in DLD-1 model was measured at 50 mg/kg after po administration. 0.01<p<0.025. The data set is classed as functional. To be noted: Homo sapiens.
For data set [8], the target named is Protein farnesyltransferase (Homo sapiens, UniProt P49354+P49356). In words: Inhibition of Farnesyltransferase. The data set is classed as protein-complex assay. An outline of the steps: (§2)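 Radiometric transfer assays measuring trichloroacetic acid-precipitable label. FPT: [3H]farnesyl from [3H]farnesyl pyrophosphate onto Ha-Ras-CVLS. GGPT-1: [3H]geranylgeranyl from [3H]geranylgeranyl diphosphate onto Ha-Ras-CVLL.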

Data set [9] is described as follows: Inhibition of Geranylgeranyl transferase. The arrangement: species or system Homo sapiens. An outline of the steps: as §2
Data set [10] deals with DLD-1. In words: The inhibition of growth of solid tumor in DLD-1 model was measured at 10 mg/kg after po administration. 0.05<p<0.1. As to conditions: Homo sapiens. The class given is functional.
Data set [11] relates to DLD-1. Nature of the data set: The inhibition of growth of solid tumor in DLD-1 model was measured at 50 mg/kg after po administration. p<0.01. The class given is functional. As to conditions: Homo sapiens.
The subject of data set [12] is DLD-1. In words: The inhibition of growth of solid tumor in DLD-1 model was measured at 10 mg/kg after po administration. 0.01<p<0.025. The data set is classed as functional. As to conditions: Homo sapiens.

For the compound `O=C(Cc1cc[n+]([O-])cc1)N1CCC(C2c3ccc(Cl)cc3CCc3cc(Br)cnc32)CC1` (stereo unspecified), the AUC at 24 h was found to be 10600 ng·h/mL in [1] and 4100 ng·h/mL in data set [2]. This compound also showed a Cmax in data set [3] of 10000 ng/mL. In data set [4], this compound yielded a bioavailability of 38%. For the same compound, in data set [5], the half-life amounted to 46 min. Also, the IC50 with COS-1 is 400 nM; in data set [8], 40 nM; in data set [9] it was above 38 µM. The compound also returned an inhibition in vivo at 10 mg/kg with DLD-1 [6] of 38%. Also, 50 mg/kg produced 60% inhibition in vivo in the data set on DLD-1 [7].

Take `O=C(Cc1cc[n+]([O-])cc1)N1CCC(C2c3ccc(Cl)cc3C=Cc3cc(Br)cnc32)CC1` (stereo unspecified): the AUC at 24 h stood at 18600 ng·h/mL in data set [1] and 19000 ng·h/mL in data set [2]. For the same compound, the highest level in [3] (Cmax) was 11000 ng/mL. Besides, the bioavailability in data set [4] was 100%. This compound also returned a half-life in data set [5] of 26.6 min. The IC50 with COS-1 was 700 nM; in data set [8], 30 nM; in data set [9], above 38 µM. The compound also came in with an inhibition in vivo at 10 mg/kg in the data set with DLD-1 [10] of 21%. Further, in the data set on DLD-1 [11], the inhibition in vivo at 50 mg/kg came to 37%.

Regarding `O=C(Cc1cc[n+]([O-])cc1)N1CCC(C2c3ccc(Cl)cc3C=C(Br)c3cc(Br)cnc32)CC1` (stereo unspecified), the figures for the area under the curve (AUC) at 24 h in data set [1] and in data set [2] were 43700 ng·h/mL and 84900 ng·h/mL, respectively. In data set [3], this compound displayed a Cmax of 12000 ng/mL. Further, the bioavailability in data set [4] came out at 100%. The compound also displayed a half-life in data set [5] of 82.2 min. Besides, the figures for the half-maximal inhibitory concentration (IC50) (with COS-1; in [8]; in data set [9]) were 600 nM, 40 nM and above 33 µM, respectively. Moreover, in the data set on DLD-1 [12], 10 mg/kg produced 52% inhibition in vivo. Also, the inhibition in vivo at 50 mg/kg with DLD-1 [11] was 70%.

Regarding `O=C(Cc1cc[n+]([O-])cc1)N1CCC(=C2c3ccc(Cl)cc3CCc3cc(Br)cnc32)CC1`, the peak level in data set [3] (Cmax) was 10000 ng/mL. The compound further had a bioavailability in data set [4] of 75%. Further, the half-life in data set [5] worked out at 48 min. In the data set on DLD-1 [12], this compound gave an inhibition in vivo at 10 mg/kg of 28%. The same compound registered an inhibition in vivo at 50 mg/kg in the data set on DLD-1 [11] of 40%. The same compound came in with an IC50 in data set [9] of 38 µM.

For the origin of these results see ChEMBL document CHEMBL1131571, “Potent, selective, and orally bioavailable tricyclic pyridyl acetamide N-oxide inhibitors of farnesyl protein transferase with enhanced in vivo antitumor activity” (J Med Chem, 1998).
